Bioassay records (PubChem BioAssay)
TAAR1 antagonist: human TAAR1 antagonism | Q96RJ0 | CHO RD-HGA16 TAAR1, Fluo-8 calcium fluorescence, antagonist | inhibition, % at 3 µM | 1.5% of 360,000 active | AID 624466;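 active means inhibition above a per-plate cutoff, the mean inhibition of test compounds on that plate plus 3 SD, cut at about 49% in these data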;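 further: 0% = DMSO plus EC80 beta-PEA response and 100% = DMSO alone without agonist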
Target sequence (Q96RJ0 whole entry, looked up): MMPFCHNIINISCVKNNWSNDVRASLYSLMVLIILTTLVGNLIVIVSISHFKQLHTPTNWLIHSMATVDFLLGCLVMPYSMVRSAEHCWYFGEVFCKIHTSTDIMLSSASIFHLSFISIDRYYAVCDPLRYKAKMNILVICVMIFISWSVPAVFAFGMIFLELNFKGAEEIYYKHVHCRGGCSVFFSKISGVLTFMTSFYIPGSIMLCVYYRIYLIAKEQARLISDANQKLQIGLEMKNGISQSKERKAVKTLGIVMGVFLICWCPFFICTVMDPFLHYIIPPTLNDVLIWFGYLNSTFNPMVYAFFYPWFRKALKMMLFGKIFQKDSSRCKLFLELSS
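Material: CHO RD-HGA16 cells bearing hTAAR1; compound dosing: one-point dosing, 3 µM nominal final; schedule: dye loading 75 min at 37 °C, then 30 min room temperature; measured by: calcium fluorescence with Fluo-8; control set: vehicle and agonist controls; replication: n of 1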
rCAG RNA binder: r(CAG) repeat RNA binding. AID 651821. 1.3% of 370,000 active. inhibition, % at 3 µM. TO-PRO-1 dye displacement fluorescence;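 active means inhibition above the plate cutoff, the mean of all test compounds on that plate plus 3 SD, cut at about 35% in these data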;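 further: 0% = DMSO alone and 100% = 100 µM mitoxantrone as full dye displacement; higher means more dye released from RNA so lower well fluorescence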
core dimer inh: blocks dimerization of HCV core protein | TR-FRET GST/Flag-core106 dimerization, 1536-well | inhibition, % at 5 µM | 0.33% of 300,000 active;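 active means inhibition above the mean of all tested compounds plus 3 SD, set per screening campaign, cut at about 45% in these data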
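Assay system: GST-tagged and Flag-tagged HCV core protein residues 1-106 / Times: compound-protein-antibody incubation 4 h at 22.5 °C / Signal: time-resolved FRET, ex 340 nm, em 617 and 671 nm / Evaluation: % inhibition based on acceptor/donor emission ratio / Benchmarks: wells lacking GST-core106 and wells with excess unlabelled core106 / Repeats: singlicate, one well per compound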
NS3 helicase inh: HCV NS3 helicase inhibition; NS3 helicase DNA unwinding, Cy5 molecular beacon fluorescence; inhibition, % at 10.9 µM; 0.56% of 290,000 active;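 active means inhibition above the mean of all tested compounds plus 3 SD, set per campaign, cut at about 35% in these data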;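 further: 0% = DMSO wells and 100% = thioflavine S control wells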
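Control set: DMSO versus 110 µM thioflavine S; Material: NS3 helicase fragment of HCV; Measured by: Cy5 fluorescence at 0 and 60 min, beacon hairpin quenching; Read-out basis: percent inhibition from t60/t0 fluorescence ratio; Times: reaction time 60 min, 25 °C; Repeats: single replicate; Compound dosing: single dose, 10.9 µM nominal final, DMSO 0.8% final.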
TAAR1 agonist: agonists of human TAAR1; Q96RJ0; CHO RD-HGA16 TAAR1, Fluo-8 calcium fluorescence; vehicle wells 0%, saturating PEA agonist 100%; activation, % at 3 µM; 0.99% of 360,000 active; AID 624467;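 active means activation above the mean activation of all test compounds in the run plus 3 SD, cut at about 38% in these data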
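System: CHO-derived RD-HGA16 cells with stable Gα16 and human TAAR1. Times: 17-24 h plating, Fluo-8 75 min 37 °C, 30 min RT. Measured by: calcium-sensitive Fluo-8 signal, excitation 470-495, emission 515-575 nm. Read-out basis: % activation relative to PEA EC100 response. Control set: DMSO and PEA EC100. Repeats: no replicates (n 1).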
NS3 hel confirm: HCV NS3 helicase inhibition, confirmation assay; shares compounds with NS3 helicase inh; NS3 helicase DNA unwinding, Cy5 molecular beacon fluorescence; inhibition, % at 10.9 µM; 31% of 1,600 active; AID 1943;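 active means inhibition above the mean of all tested compounds plus 3 SD, cutoff set per campaign, cut at about 36% in these data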
FID counter trip: counter-screen for HCV NS3 helicase inhibitors: DNA intercalator displacement; shares compounds with NS3 helicase inh; DNA fluorescent intercalator displacement, fluorescence; inhibition, % at 7.9 µM; 4% of 1,600 active; AID 1945; in the data active means inhibition above about 37%;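 further: 0% = vehicle and 100% = reference compound; higher means more displacement of ethidium bromide from the DNA hairpin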
DNA FID DR: displaces fluorescent intercalator from DNA, HCV helicase counter-screen; shares compounds with NS3 helicase inh; fluorescent intercalator displacement from DNA, fluorescence; IC50, µM; 120 tested, under 10 active; AID 2172; call rule not given here
TAAR1 nonsel count: nonselective antagonism, TAAR1 counter-screen; shares compounds with TAAR1 antagonist; counterscreen cell line, calcium fluorescence, antagonist mode; inhibition, % at 3 µM; 77% of 2,400 active; AID 651780; in the data active means inhibition above about 22%;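 further: CHO-Ga16 host cells stimulated with ATP at an EC80 level; 0% = agonist EC80 plus vehicle and 100% = vehicle without agonist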
TAAR1 antag conf: human TAAR1 antagonism, confirmed; shares compounds with TAAR1 antagonist; TAAR1-expressing cells, fluorescence antagonist read-out; inhibition, % at 3 µM; 40% of 2,400 active; AID 651785; in the data active means inhibition above about 49%;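 further: CHO-Ga16 host cells challenged with agonist PEA near its EC80; 0% = agonist at EC80 plus vehicle and 100% = vehicle with no agonist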
Ga16 ag counter-1: nonselective Ga16 agonist in TAAR1 antagonist counter-screen; shares compounds with TAAR1 antagonist; Ga16-expressing cells, calcium fluorescence, agonist counterscreen; activation, % at 3 µM; 18% of 2,400 active; in the data active means activation above about 12%;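 further: 0% = vehicle wells and 100% = saturating stimulus response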
TAAR1 ag counter: TAAR1 agonism, antagonist counter-screen; shares compounds with TAAR1 antagonist; activation, % at 3 µM; AID 651955; 2% of 2,400 active; hTAAR1 cell line, fluorescence activation, agonist mode; in the data active means activation above about 37%;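 further: CHO cells stably expressing TAAR1 with calcium dye readout; 0% = DMSO vehicle and 100% = full agonist response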
TAAR1 ag conf: confirmation of human TAAR1 agonists | activation, % at 3 µM | 82% of 2,400 active | shares compounds with TAAR1 agonist | CHO RD-HGA16 TAAR1, Fluo-8 calcium fluorescence; scaled: DMSO 0%, maximal phenethylamine 100%;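 active means activation above a cutoff set at the run's mean compound activation plus 3 SD, cut at about 39% in these data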
Ga16 ag counter-2: counter-screen for TAAR1 agonists: nonselective agonists in parental cells | activation, % at 3 µM | CHO-Ga16 parental, Fluo-8 calcium fluorescence; normalized to maximal ATP response, DMSO zero | shares compounds with TAAR1 agonist | AID 651787 | 50% of 2,400 active;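 active means activation above the run cutoff, the mean activation over all tested wells plus 3 SD, cut at about 12% in these data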;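 further: 0% = DMSO wells and 100% = maximal ATP response on the peak over basal ratio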
TAAR1 desensitize: human TAAR1 agonist that also desensitizes the receptor; shares compounds with TAAR1 agonist; CHO RD-HGA16 hTAAR1, Fluo-8 calcium, beta-PEA response inhibition; inhibition, % at 3 µM; 46% of 2,400 active;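 active means inhibition above the run cutoff, the mean inhibition of all test compounds plus 3 SD, cut at about 49% in these data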;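 further: beta-PEA stimulus applied at its EC80; loss of beta-PEA calcium signal after compound pretreatment read as receptor desensitization; 0% = DMSO with beta-PEA at EC80 and 100% = DMSO alone without agonist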
Ga16 antag count: nonselective Ga16 antagonist in TAAR1 agonist counter-screen; 39% of 2,400 active; shares compounds with TAAR1 agonist; CHO-Ga16 ATP-induced calcium, Fluo-8 fluorescence; AID 651952; inhibition, % at 3 µM;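 active means inhibition above the plate's mean compound inhibition plus 3 SD, computed per plate, cut at about 22% in these data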;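 further: 0% = EC80 ATP with DMSO and 100% = DMSO wells without ATP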
rCAG binder conf: r(CAG) RNA repeat binding, confirmation | TO-PRO-1 dye displacement fluorescence | inhibition, % at 3 µM | shares compounds with rCAG RNA binder | 70% of 4,300 active;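 active means inhibition above a per-plate cutoff, the mean inhibition of sample wells plus 3 SD, cut at about 35% in these data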;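 further: loss of TO-PRO-1 fluorescence as compound displaces dye from 1x1 AA loop RNA; 0% = DMSO only wells and 100% = 100 µM mitoxantrone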
DNA CAG counter: counter-screen for rCAG RNA binders: DNA CAG dye complex inhibitors; inhibition, % at 3 µM; 94% of 4,300 active; AID 652068; d(CAG) DNA oligo TO-PRO-1 dye displacement, fluorescence; shares compounds with rCAG RNA binder;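 active means inhibition above its plate's cutoff, the mean test-well inhibition plus 3 SD, cut at about 4.8% in these data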;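 further: 0% = DNA dye mix with DMSO and 100% = 100 µM mitoxantrone; hits displace the dye from DNA and so lower well fluorescence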
DNA CAG DR: disrupts DNA CAG TO-PRO-1 complex in dose response; shares compounds with rCAG RNA binder; IC50, µM; DNA CAG/GTC duplex TO-PRO-1 dye displacement fluorescence; AID 686960; 20% of 250 active; in the data active means IC50 below about 10 µM
* marks the source's active call; other numbers are inactive results; i = inactive; nt = no result shown. Sampled rows, rich in hits. Any-hit rate of the full collection: about 3.7%.

SMILES	TAAR1 antagonist	rCAG RNA binder	core dimer inh	NS3 helicase inh	TAAR1 agonist	NS3 hel confirm	FID counter trip	rCAG binder conf	DNA CAG counter	others
CCn1c(SCC(=O)c2ccc(O)c(O)c2)nnc1-c1ccccc1	1	8	-9	12	1	nt	nt	nt	nt
Cc1cc(=O)[nH]c(SCC(=O)NCCc2ccccc2)n1	nt	-1	1	-1	nt	nt	nt	nt	nt	Ga16 ag counter-2=3;Ga16 antag count=13
Cc1cc(/C=C2\SC(=S)NC2=O)c(C)n1-c1ccccc1	19	48*	8	39*	-1	13	-5	36*	16*
Oc1c(Br)cc(Br)cc1/C=N/NC(=S)N[C@H]1CC2C=CC1C2 (some centres not stated)	6	74*	1	37*	0	59*	15	66*	29*	DNA FID DR=>79;DNA CAG DR=i
O=C(CSc1ccccc1)NC1CCCCN(Cc2ccc(Cl)cc2)C1=O (configuration not stated)	nt	1	nt	nt	nt	nt	nt	nt	nt
COc1ccccc1COc1ccc2c(C)c(CC(=O)O)c(=O)oc2c1C	-16	37*	10	48*	4	15	-21	39*	10*
O=C1NC(=S)S/C1=C\c1ccc(SCc2ccccc2)o1	17	82*	2	47*	5	81*	22	79*	43*
O=C(/C=C1\C(=O)Nc2ccccc21)/C=C1\C(=O)Nc2ccccc21	60*	39*	nt	54*	34	9	29	32	20*	TAAR1 nonsel count=35*;TAAR1 antag conf=36;Ga16 ag counter-1=8;TAAR1 ag counter=24
COc1cccc(OCC(C)CN2CCC(C(O)(c3ccccc3)c3ccccc3)CC2)c1 (configuration not stated)	nt	13	nt	nt	nt	nt	nt	nt	nt
Cc1ccc(C=C2C(=O)c3ccccc3C2=O)o1	4	14	11	29	0	nt	nt	nt	nt
O=C(NC1CCCCN(Cc2cccc(Cl)c2)C1=O)c1cccs1 (configuration not stated)	nt	2	nt	nt	nt	nt	nt	nt	nt
O=S1(=O)c2ccc(N3CC[C@@H](O)C3)cc2O[C@@H]2CCN1C2	nt	5	nt	nt	nt	nt	nt	nt	nt
Cc1ccc(C(=O)/C=C/c2cc(Br)cc(Br)c2O)o1	47	60*	20	37*	15	48*	8	46*	16*	DNA FID DR=>79
CC(C)Cn1c2c(c(=O)[nH]c1=O)C(C(F)(F)F)(C(F)(F)F)N=C(CCC1CCCCC1)N2	7	-4	7	-4	23	nt	nt	nt	nt
O=C1/C(=C/c2cccc(F)c2)SC(=S)N1NS(=O)(=O)c1ccccc1	0	62*	3	37*	-2	70*	-7	65*	17*
Cc1ccc(-c2nc3c(Cl)cc(Cl)cc3c(=O)n2O)cc1	39	58*	2	36*	80*	62*	-3	14	3	TAAR1 ag conf=49*;Ga16 ag counter-2=52*;TAAR1 desensitize=19;Ga16 antag count=18
COc1ccc(C(=O)CSC2=C(C#N)C3(CCCCC3)C(C#N)=C(N)N2)cc1	11	10	4	-6	25	nt	nt	nt	nt
CN(CCC#N)C(=O)COC(=O)c1c2c(nc3ccccc13)/C(=C/c1ccco1)CC2	-11	69*	53*	77*	-1	-1	3	52*	28*
COC(=O)C12CCCN1C1C(=O)N(Cc3ccc(C(N)=O)cc3)CC1C2 (configuration not stated)	nt	5	nt	nt	nt	nt	nt	nt	nt
CN1CCN(C(c2ccc(Cl)cc2)c2cc(Cl)c3cccnc3c2O)CC1 (configuration not stated)	-1	7	7	46*	69*	17	58*	nt	nt	TAAR1 ag conf=118*;Ga16 ag counter-2=67*;TAAR1 desensitize=49*;Ga16 antag count=20
CCc1nnn2c1Cn1c3ccccc3c(=O)n1[C@@H](C(C)C)C2	nt	-1	nt	nt	nt	nt	nt	nt	nt
COc1ccc(Br)cc1C1CC(=O)N2CN(Cc3ccccc3)CSC2=C1C#N (configuration not stated)	27	38*	0	51*	18	40*	-23	30	13*
CCCC[C@H]1C2CC(OC(=O)Nc3ccccc3OC)C(C2)[C@H]2CCCCN21 (some centres not stated)	nt	6	nt	nt	nt	nt	nt	nt	nt
